PostGolgi ctrl: growth inhibition of yeast control strain, primary screen, counter-screen for post-Golgi transport modulator project; efflux-deficient yeast background strain, growth absorbance A615, 16 h; inhibition, % at 10 µM; actives 5% (n = 98,000)
Ecoli WT expand: growth inhibitors of wild-type E. coli, primary screen, strain BW25113, expanded library, OD600. OD600 absorbance. actives 0.15% (n = 98,000). growth inhibition, % at 100 µM;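 active = growth inhibition above about 50% at one test dose, limit read from the data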;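 note: growth measured after 20 h incubation at 37 °C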
Cav3 T inh: Cav3.2 calcium influx blockers – cell-based, Fluo-4 calcium fluorescence, FDSS, MLSMR library, primary screen. Cav3.2-expressing cells; stronger effect = lower value. B-score at 10 µM. actives 4% (n = 100,000). Voltage-dependent T-type calcium channel subunit alpha-1H (Homo sapiens), O95180;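 active = single-dose well whose peak fluorescence ratio is a statistical outlier from its plate by either plate-standardised score or position-corrected B-score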
Target sequence (O95180 whole entry, looked up): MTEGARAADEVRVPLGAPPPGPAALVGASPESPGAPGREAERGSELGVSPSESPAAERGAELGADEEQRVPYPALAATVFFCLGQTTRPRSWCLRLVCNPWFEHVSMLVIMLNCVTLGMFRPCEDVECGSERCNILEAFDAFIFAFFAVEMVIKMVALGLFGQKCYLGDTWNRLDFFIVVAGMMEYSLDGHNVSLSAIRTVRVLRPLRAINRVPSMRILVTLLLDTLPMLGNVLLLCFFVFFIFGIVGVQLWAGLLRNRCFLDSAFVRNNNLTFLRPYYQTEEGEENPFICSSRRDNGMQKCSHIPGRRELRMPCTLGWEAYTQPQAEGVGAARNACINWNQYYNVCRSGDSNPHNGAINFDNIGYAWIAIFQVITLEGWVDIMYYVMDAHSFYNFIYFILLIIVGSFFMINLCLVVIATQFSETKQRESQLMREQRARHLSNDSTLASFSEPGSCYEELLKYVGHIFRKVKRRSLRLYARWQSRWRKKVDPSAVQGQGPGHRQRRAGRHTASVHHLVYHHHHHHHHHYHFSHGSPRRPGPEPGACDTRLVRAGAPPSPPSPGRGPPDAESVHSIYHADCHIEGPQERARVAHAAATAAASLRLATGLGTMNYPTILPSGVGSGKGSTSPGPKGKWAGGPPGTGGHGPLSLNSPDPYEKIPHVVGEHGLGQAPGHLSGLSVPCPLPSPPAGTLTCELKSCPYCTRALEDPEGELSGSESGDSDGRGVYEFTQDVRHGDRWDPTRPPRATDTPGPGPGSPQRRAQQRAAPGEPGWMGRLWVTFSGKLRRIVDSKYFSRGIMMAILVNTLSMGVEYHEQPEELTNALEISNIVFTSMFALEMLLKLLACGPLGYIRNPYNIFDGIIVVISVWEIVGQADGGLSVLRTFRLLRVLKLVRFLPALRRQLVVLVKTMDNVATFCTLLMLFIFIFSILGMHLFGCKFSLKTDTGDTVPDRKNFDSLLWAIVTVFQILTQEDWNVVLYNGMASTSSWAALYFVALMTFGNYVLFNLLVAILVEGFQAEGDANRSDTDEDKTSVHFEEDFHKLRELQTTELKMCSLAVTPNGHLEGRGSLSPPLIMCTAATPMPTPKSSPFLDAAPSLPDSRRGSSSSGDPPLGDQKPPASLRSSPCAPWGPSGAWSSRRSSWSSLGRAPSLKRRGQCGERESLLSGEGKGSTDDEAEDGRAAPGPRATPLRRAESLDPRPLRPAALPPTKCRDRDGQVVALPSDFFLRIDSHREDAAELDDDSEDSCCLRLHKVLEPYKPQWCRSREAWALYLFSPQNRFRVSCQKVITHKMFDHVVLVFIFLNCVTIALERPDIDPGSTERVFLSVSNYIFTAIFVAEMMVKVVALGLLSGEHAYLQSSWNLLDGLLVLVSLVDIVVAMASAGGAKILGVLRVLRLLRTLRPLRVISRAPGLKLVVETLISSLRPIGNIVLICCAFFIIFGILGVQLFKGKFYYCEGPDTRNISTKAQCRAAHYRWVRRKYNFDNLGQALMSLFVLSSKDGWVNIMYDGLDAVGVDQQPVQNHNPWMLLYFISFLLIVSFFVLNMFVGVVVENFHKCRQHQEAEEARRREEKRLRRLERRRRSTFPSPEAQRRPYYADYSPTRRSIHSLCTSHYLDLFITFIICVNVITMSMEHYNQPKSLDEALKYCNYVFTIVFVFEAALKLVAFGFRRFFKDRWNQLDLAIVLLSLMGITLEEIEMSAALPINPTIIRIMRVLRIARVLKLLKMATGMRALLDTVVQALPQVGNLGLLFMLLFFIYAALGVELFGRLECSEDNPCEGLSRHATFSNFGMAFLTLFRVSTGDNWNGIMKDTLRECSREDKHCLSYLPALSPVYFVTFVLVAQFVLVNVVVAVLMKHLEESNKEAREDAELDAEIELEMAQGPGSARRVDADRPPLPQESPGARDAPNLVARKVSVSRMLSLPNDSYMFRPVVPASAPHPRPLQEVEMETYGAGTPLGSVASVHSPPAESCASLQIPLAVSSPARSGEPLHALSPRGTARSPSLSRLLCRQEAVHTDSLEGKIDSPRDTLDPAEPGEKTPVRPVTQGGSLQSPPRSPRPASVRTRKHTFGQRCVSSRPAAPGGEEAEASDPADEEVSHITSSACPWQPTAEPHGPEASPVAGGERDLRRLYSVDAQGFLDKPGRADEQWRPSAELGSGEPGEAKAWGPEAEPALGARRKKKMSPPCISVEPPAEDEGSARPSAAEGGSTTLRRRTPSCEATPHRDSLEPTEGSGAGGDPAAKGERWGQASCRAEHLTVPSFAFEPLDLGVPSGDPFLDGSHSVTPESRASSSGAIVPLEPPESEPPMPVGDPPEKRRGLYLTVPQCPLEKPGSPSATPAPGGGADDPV
PostGolgi yeast: phenotypic screen on post-Golgi transport, primary screen; post-Golgi transport phenotypic cell assay; actives 0.9% (n = 98,000); inhibition, % at 10 µM;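 note: yeast cells grown in 1536-well plates; yeast grown about 18 h at 30C before absorbance read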
Ecoli tolC: growth inhibitors of E. coli tolC mutant, primary screen, strain BW25113 ΔtolC::kan, 384-well; OD615; actives 2.2% (n = 65,000); growth inhibition, % at 10 µM (by protocol);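 active = growth inhibition at or above a cutoff equal to the mean over every tested compound plus 3 SD, cut at about 60% in these data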;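 note: growth measured after 20 h incubation at 37 °C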
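Signal: optical density read at 615 nm; Assay system: E. coli ΔtolC::kan strain BW25113; Times: 20 h incubation with compound, 37 °C; Dosing: 10 µM final, single dose.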
Active calls of the source: *. A selection: hits, their analogues and other compounds. The true share with any hit is near 8.4%. Cut-off read from the data, not from the text of the source, unless noted: active = inhibition above about 30%; inactive = the rest.

`COc1ccc(-c2nnc(Sc3nc4ccccc4o3)c3ccccc23)cc1` gave PostGolgi ctrl 46*, Ecoli WT expand -3, Cav3 T inh -0.9 and PostGolgi yeast -2.
For COc1ccc(-c2cc(C3CCN(c4cc(Cl)nc(N)n4)CC3)[nH]n2)cc1 the results were PostGolgi ctrl 42*, Ecoli WT expand -10, Cav3 T inh 0.88 and PostGolgi yeast -5.
For CCC(C)NC(=O)C1CCN(S(=O)(=O)N2CCCC2)CC1 (configuration not stated) the results were PostGolgi ctrl 31*, Ecoli WT expand 3, Cav3 T inh 0.85, PostGolgi yeast -10 and Ecoli tolC -19.
Screening Cc1ccsc1/C=N/NC(=O)CSCc1ccc(Cl)cc1 returned PostGolgi ctrl 15, Ecoli WT expand 2, Cav3 T inh -5.2* and PostGolgi yeast -8.
Screening O=c1ccc(NS(=O)(=O)c2ccc(Cl)cc2)cn1Cc1ccc(Cl)c(Cl)c1 returned PostGolgi ctrl 9, Ecoli WT expand 4, Cav3 T inh -4.4* and PostGolgi yeast 2.
CC(C)n1cc(/C=C(\C#N)S(=O)(=O)c2ccccc2)c2ccccc21 was read as PostGolgi ctrl 36*, Ecoli WT expand -27, Cav3 T inh -2.6, PostGolgi yeast 0 and Ecoli tolC 21.
N#Cc1nc(COc2ccccc2)oc1N1CCCCC1 was read as PostGolgi ctrl 3, Ecoli WT expand -2, Cav3 T inh -6*, PostGolgi yeast 5 and Ecoli tolC 12.
O=C(COC(=O)c1n[nH]c2ccccc12)NC(=O)NC12CC3CC(CC(C3)C1)C2 was read as PostGolgi ctrl -1, Ecoli WT expand -1, Cav3 T inh 0.034, PostGolgi yeast -8 and Ecoli tolC 10.
Cc1ccc2cc(C(c3nnnn3C3CCCC3)N(Cc3cccnc3)Cc3ccco3)c(=O)[nH]c2c1 (configuration not stated) was read as PostGolgi ctrl 5, Ecoli WT expand -16, Cav3 T inh -2.6, PostGolgi yeast -6 and Ecoli tolC 65*.
`CCNc1ccc2noc3c2c1C(=O)c1ccccc1-3` gave Cav3 T inh -1.4.
`O=[N+]([O-])c1cc(Br)c(O)c(/C=N/Nc2nnnn2-c2cccc3ccccc23)c1` gave PostGolgi ctrl 9, Ecoli WT expand 19, Cav3 T inh -9.3* and PostGolgi yeast -4.
`N#Cc1nc(Cc2cccc3ccccc23)oc1N1CCCCC1` gave PostGolgi ctrl 36*, Ecoli WT expand -24, Cav3 T inh -0.13, PostGolgi yeast -3 and Ecoli tolC 51.
For CCC1(C)N=c2c(c(=O)n(C)c(=O)n2C)=NO1 (configuration not stated) the results were PostGolgi ctrl -4, Ecoli WT expand 1, Cav3 T inh -0.16 and PostGolgi yeast -1.
`Cc1cc(C)nc(NC(=O)c2cccc(Cl)c2)n1` gave PostGolgi ctrl 13, Ecoli WT expand -14, Cav3 T inh 0.33, PostGolgi yeast 3 and Ecoli tolC -16.
`COc1ccc(-n2c(=O)c3ccccc3n(CC(=O)NC3CCCC3)c2=O)cc1` gave PostGolgi ctrl 37*, Ecoli WT expand -7, PostGolgi yeast -2 and Ecoli tolC -20.
`COc1ccccc1C(=O)Nc1ccc(S(=O)(=O)N2CCc3ccccc32)cc1` gave PostGolgi ctrl 34*, Ecoli WT expand -5, Cav3 T inh -1.4 and PostGolgi yeast 4.
Cc1onc(-c2ccccc2Cl)c1C(=O)Nc1sc2c(c1C#N)CCC2 was read as PostGolgi ctrl 30*, Ecoli WT expand -19, Cav3 T inh -5.4*, PostGolgi yeast -10 and Ecoli tolC 83*.
CCc1ccc(NC(=O)CNC(=O)c2cn(-c3ccccc3OC)c(=O)c3ccccc23)cc1 was read as PostGolgi ctrl -3, Ecoli WT expand -11, Cav3 T inh -4.2* and PostGolgi yeast -4.
For CC(C)C(=O)N/N=C/c1ccc(OCc2ccccc2)cc1 the results were PostGolgi ctrl 5, Ecoli WT expand -5 and PostGolgi yeast 1.
For Cc1ccc(S(=O)(=O)Cn2nnnc2CN2CCCC3(CCCCC3)C2)cc1 the results were PostGolgi ctrl 23, Ecoli WT expand -13, Cav3 T inh -0.79, PostGolgi yeast -3 and Ecoli tolC 76*.
`COc1cc(CNC2CCCC2)cc(Cl)c1OCc1ccccc1Cl` gave PostGolgi ctrl 33*, Ecoli WT expand 16, Cav3 T inh -0.19 and PostGolgi yeast 8.
Screening C=CCOc1nc2c(c(=O)n(C)c(=O)n2C)n1Cc1c(Cl)cccc1Cl returned PostGolgi ctrl 20, Ecoli WT expand -2, Cav3 T inh 0.49, PostGolgi yeast 13 and Ecoli tolC 19.
For NC(=O)C(CC(=O)O)NC(=O)[C@@H]1CCCNc2c(I)cc([N+](=O)[O-])cc2C(=O)N[C@@H](CO)C(=O)N[C@@H](Cc2ccc(O)cc2)C(=O)N1 (some centres not stated) the results were Cav3 T inh -1.5.
O=[N+]([O-])c1ccc(Oc2cccc(Br)c2)c2ccncc12 was read as PostGolgi ctrl 79*, Ecoli WT expand -6, Cav3 T inh -0.35 and PostGolgi yeast 8.
COc1ccc(-c2cc3nc(C)cc(N)n3n2)cc1 was read as PostGolgi ctrl 1, Ecoli WT expand 13, Cav3 T inh -2 and PostGolgi yeast -16.
Screening CCc1nc(NCc2ccc3c(c2)OCO3)c2oc3ccccc3c2n1 returned PostGolgi ctrl 55*, Ecoli WT expand -14, Cav3 T inh -3.7* and PostGolgi yeast 0.
c1ccc(N2OCC3Cn4c(nc5ccccc54)C32)cc1 (configuration not stated) was read as Cav3 T inh 0.89.
`NC(=O)c1cccn1Cc1ccccc1Cl` gave PostGolgi ctrl 2, Ecoli WT expand 10, Cav3 T inh -0.58, PostGolgi yeast -1 and Ecoli tolC 2.
For Cc1nn(C(C)(C)C)c(OC(=O)c2cccs2)c1Sc1ccccc1 the results were PostGolgi ctrl 14, Ecoli WT expand -5, Cav3 T inh -5.2* and PostGolgi yeast -8.
O=C(CSCc1ccc(Cl)cc1)Nc1cccc(C(=O)Nc2ccccc2C(=O)O)c1 was read as PostGolgi ctrl 10, Ecoli WT expand -4, Cav3 T inh -6.9* and PostGolgi yeast -6.
`CC(C)[C@H](NC(=O)OC(C)(C)C)c1nnc(SCC(=O)Nc2ccc(Br)cc2)o1` gave PostGolgi ctrl 4, Ecoli WT expand 3, Cav3 T inh -6.7*, PostGolgi yeast -1 and Ecoli tolC 45.

Bioassay records: PubChem BioAssay, several laboratories
